≈ marks a conversion by molar mass, not a printed value. Calls of active or inactive are those of the source. No cut-off for these calls is given here.
Assays:
Enterococcus = experiment: Antibacterial activity against vancomycin-resistant Enterococcus assessed as reduction in bacterial growth by broth microdilution method; assay type: functional
In short: (§1)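 Twofold serial dilution (microdilution) MIC in lysogeny broth (LB) medium against drug-resistant strains: MRSA USA300, vancomycin-resistant Enterococci, Klebsiella pneumoniae.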

Staphylococcus aureus [1] = experiment: Antibacterial activity against methicillin-resistant Staphylococcus aureus assessed as increase in number of bacteria at 3 times MIC measured up to 5 hrs; assay type: functional, organism-based
In short: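 Cells washed three times in sterile saline by centrifugation, moved to fresh TSB at 37 °C. Viable counts plated on TSB agar at 2–17 h. PCE = t − c, the time for a 1-log rise in treated versus control. Run twice.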

Staphylococcus aureus [2] = experiment: Antibiofilm activity against Methicillin-resistant Staphylococcus aureus assessed as reduction in number of viable cells at 16 times MIC incubated for 24 hrs; assay type: functional, organism-based
Escherichia coli [3] = experiment: Bactericidal activity against Escherichia coli at 2 to 3 times MIC incubated for 24 hrs by time kill assay; assay type: functional, organism-based
Escherichia coli [4] = experiment: Antibiofilm activity against Escherichia coli assessed as reduction in number of viable cells at 8 times MIC incubated for 24 hrs; assay type: functional, organism-based
Cell membrane [5] = experiment: Induction of cell membrane depolarization in Escherichia coli assessed as increase in fluorescence intensity at 3 times of MIC measured up to 15 hrs by DiSC3-5 dye based fluorescence analysis; assay type: subcellular
In short: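 Mid-log E. coli (6 h culture) was resuspended in 100 mM KCl, 5 mM HEPES pH 7.3 and 5 mM glucose (1:1:1). Cells were loaded with DiSC3(5) at 8 μM final for 80 min at 37 °C, then exposed to 3× MIC. Fluorescence was read at ex 622 nm / em 670 nm, with a water control.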

Staphylococcus aureus [6] = experiment: Antibiofilm activity against Methicillin-resistant Staphylococcus aureus assessed as reduction in number of viable cells at 8 times MIC incubated for 24 hrs; assay type: functional, organism-based
Staphylococcus aureus [7] = experiment: Antibiofilm activity against Methicillin-resistant Staphylococcus aureus assessed as reduction in number of viable cells at 3 times MIC incubated for 24 hrs; assay type: functional, organism-based
In short: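 Biofilm eradication: mid-log MRSA at 2 × 10^6 CFU mL-1 grown 48 h to form biofilms, then washed with PBS. Biofilms exposed to compound at MIC, 2× or 3× MIC for 24 h; medium-only control. Biofilms dispersed with trypsin–EDTA, serial 10-fold dilutions plated, colonies counted after 24 h, expressed as log10 CFU mL-1.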

Cell membrane [8] = experiment: Induction of cell membrane depolarization in methicillin-resistant Staphylococcus aureus assessed as increase in fluorescence intensity at 3 times of MIC measured up to 15 hrs by DiSC3-5 dye based fluorescence analysis; assay type: subcellular
In short: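 Membrane potential assay. Mid-log MRSA (6 h growth) pelleted and resuspended in 100 mM KCl, 5 mM HEPES (pH 7.3) and 5 mM glucose (1:1:1). Mixed with DiSC3(5) at 8 μM final and preincubated 40 min at 37 °C. Compound added at 3× MIC, water control. Fluorescence read at ex 622 / em 670 nm.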

Staphylococcus aureus [9] = experiment: Antibacterial activity against methicillin-resistant Staphylococcus aureus USA300 assessed as reduction in bacterial growth by broth microdilution method; assay type: functional; in short: as §1
Staphylococcus aureus [10] = experiment: Antibacterial activity against methicillin-resistant Staphylococcus aureus measured for 15 days; assay type: functional, organism-based; settings: time 15.0 day
In short: (§2)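 Resistance development: MRSA serially subcultured in fresh medium starting from the initial MIC. MIC reassessed every 24 h over 24 days, alongside a reference antibiotic given in twofold dilutions.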

Staphylococcus aureus [11] = experiment: Antibacterial activity against methicillin-resistant Staphylococcus aureus assessed as effect on viable bacterial growth measured after 24 hrs; assay type: functional, organism-based
[12] = Plasma protein binding in dog assessed as unbound fraction measured after 4 hrs by rapid equilibrium dialysis based LC-MS/MS analysis; assay type: ADME, cell-free, Canis lupus familiaris
In short: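 Rapid equilibrium dialysis of dog plasma against PBS pH 7.4 across an 8000 MWCO membrane. A 10 mM stock was diluted 1:50 with water and added to the plasma side, with sarolaner as control. Plates were shaken for 4 h at 37 °C. Proteins were precipitated with ACN and both chambers quantified by LC-MS/MS. % free = buffer/plasma concentration × 100; % bound = 100 − % free. n = 4.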

Staphylococcus aureus [13] = experiment: Antibacterial activity against methicillin-resistant Staphylococcus aureus infected in Kunming mouse corneal infection model assessed as reduction in viable bacterial count at 3 mg/ml, TOP administered 3 times daily for 1 week; assay type: functional, organism-based; settings: time 1.0 weeks
In short: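 Corneal infection model: male and female Kunming mice (~20 g) immunosuppressed with daily i.p. cyclophosphamide for 3 days. Anesthetized with i.p. avertin (400 mg kg-1), corneas abraded and given 20 μL MRSA (6 × 10^7 CFU mL-1). From 24 h post-infection, treated by topical smear three times daily for one week. Controls: 5% glucose and 5% vancomycin. Six mice per group. Corneal viable counts measured.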

Staphylococcus aureus [14] = experiment: Antibacterial activity against methicillin-resistant Staphylococcus aureus measured for 9 days; assay type: functional, organism-based; settings: time 9.0 day; in short: as §2
Bacillus subtilis = experiment: Antibacterial activity against drug sensitive Bacillus subtilis 168 assessed as reduction in bacterial growth by broth microdilution method; assay type: functional
In short: (§3)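 MICs were determined by standard twofold serial broth microdilution in lysogeny broth (LB) medium.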

Staphylococcus aureus [15] = experiment: Antibacterial activity against methicillin-resistant Staphylococcus aureus assessed as reduction in viable bacterial count measured after 18 hrs; assay type: functional, organism-based
[16] = Cytotoxicity against human HK-2 cells assessed as inhibition of cell growth incubated for 24 hrs by MTT assay; assay type: toxicity, cell-based
In short: (§4)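 MTT assay with 24 h exposure of cells to the samples. IC50 is the concentration giving 50% growth inhibition, reported as mean ± S.D. of three independent experiments.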

Staphylococcus aureus [17] = experiment: Antibacterial activity against drug sensitive Staphylococcus aureus RN4220 assessed as reduction in bacterial growth by broth microdilution method; assay type: functional; in short: as §3
[18] = Cytotoxicity against human HEK293 cells assessed as inhibition of cell growth incubated for 24 hrs by MTT assay; assay type: toxicity, cell-based; in short: as §4

CC(C)(C)c1ccc(CCNc2nc3ccccc3nc2N)cc1
MIC (Enterococcus): > 128 µg/mL | Activity (Staphylococcus aureus [1]): Active | Activity (Staphylococcus aureus [2]): Active | Activity (Escherichia coli [3]): inactive | Activity (Escherichia coli [4]): Active | Activity (Cell membrane [5]): Active | Activity (Staphylococcus aureus [6]): Active | Activity (Staphylococcus aureus [7]): Active | Activity (Cell membrane [8]): Active | MIC (Staphylococcus aureus [9]): 8 µg/mL (≈ 25 µM) | Activity (Staphylococcus aureus [10]): Active | Activity (Staphylococcus aureus [11]): Active | fraction unbound at 4 h [12]: 0.0731 | Activity (Staphylococcus aureus [13]): inactive | Activity (Staphylococcus aureus [14]): Active | MIC (Bacillus subtilis): 8 µg/mL (≈ 25 µM) | Activity (Staphylococcus aureus [15]): Dose-dependent-effect | IC50 at 24 h [16]: 146 µg/mL (≈ 454 µM) | MIC (Staphylococcus aureus [17]): 4 µg/mL (≈ 12.5 µM) | IC50 at 24 h [18]: 129 µg/mL (≈ 403 µM)
